# Test results as given in ChEMBL document CHEMBL5230178, “6-Bromoindirubin-3'-oxime derivatives are highly active colistin adjuvants against Klebsiella pneumoniae” (RSC Med Chem, 2023).
# Activity calls are given as the source filed them. The calls are words filed in the database; no cut-off is given here.
# Columns and labels:
# [1] = tested on: Klebsiella pneumoniae; assay: Potentiation of colistin-induced antibacterial activity against colistin-resistant Klebsiella pneumoniae B9 assessed as colistin MIC at 3 uM incubated for 16 hrs by broth microdilution method; format: functional
# Outline: (§1)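 Bacteria grown 6 h in CAMHB, diluted to 5×10^5 CFU/mL. Fixed adjuvant concentration added from DMSO stock; an undosed aliquot gives the colistin MIC alone. Colistin serially two-fold diluted in the compound-dosed suspension. MIC taken at 90% growth inhibition versus untreated wells. Fold change is colistin MIC alone over MIC with adjuvant. Duplicate, repeated at least twice.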
# [2] = tested on: Klebsiella pneumoniae; assay: Potentiation of colistin-induced antibacterial activity against colistin resistant Klebsiella pneumoniae F9 assessed as colistin MIC at 5 uM incubated for 16 hrs by broth microdilution method; format: functional; outline: as §1
# [3] = tested on: Klebsiella pneumoniae; assay: Potentiation of colistin-induced antibacterial activity against colistin-resistant Klebsiella pneumoniae B9 assessed as fold change in colistin MIC at 1 uM incubated for 16 hrs by broth microdilution method; format: functional; outline: as §1
# [4] = tested on: Klebsiella pneumoniae; assay: Potentiation of colistin-induced antibacterial activity against colistin-resistant Klebsiella pneumoniae B9 assessed as fold change in colistin MIC at 5 uM incubated for 16 hrs by broth microdilution method; format: functional; outline: as §1
# [5] = tested on: Klebsiella pneumoniae; assay: Potentiation of colistin-induced antibacterial activity against colistin resistant Klebsiella pneumoniae F2210291 harbouring mcr-1 gene assessed as colistin MIC at 5 uM incubated for 16 hrs by broth microdilution method; format: functional; outline: as §1
# [6] = tested on: Klebsiella pneumoniae; assay: Antibacterial activity against Klebsiella pneumoniae B9 assessed as inhibition of bacterial growth incubated for 16 hrs by broth microdilution method; format: functional
# Outline: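 Broth microdilution in CAMHB. Six-hour culture diluted to 5×10^5 CFU/mL, compound added from DMSO stock, two-fold serial dilution. MIC is the lowest concentration giving 90% growth inhibition versus untreated wells. Run in duplicate, repeated at least twice.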
# [7] = tested on: Escherichia coli; assay: Potentiation of colistin-induced antimicrobial activity against colistin resistant Escherichia coli 25922 harbouring mcr-1 gene assessed as colistin MIC at 5 uM incubated for 16 hrs by broth microdilution method; format: functional; outline: as §1
# [8] = tested on: Escherichia coli; assay: Antimicrobial activity against colistin resistant Escherichia coli 25922 harbouring mcr-1 gene assessed as inhibition of microbial growth incubated for 16 hrs by broth microdilution method; format: functional, organism-based
# Outline: (§2)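 Bacteria grown 6 h in cation-adjusted Mueller Hinton broth (CAMHB), subcultured to 5×10^5 CFU/mL. Compound added from DMSO stock and serially two-fold diluted in the culture. Incubated stationary at 37 °C for 16 h. MIC taken as the lowest concentration giving 90% growth inhibition versus untreated wells. Duplicate, repeated at least twice.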
# [9] = tested on: Pseudomonas aeruginosa; assay: Potentiation of colistin-induced antimicrobial activity against colistin-resistant Pseudomonas aeruginosa TRPA 162 assessed as colistin MIC at 5 uM incubated for 16 hrs by broth microdilution method; format: functional; outline: as §1
# [10] = tested on: Acinetobacter baumannii; assay: Potentiation of colistin-induced antimicrobial activity against colistin resistant Acinetobacter baumannii 3941 assessed as assessed as colistin MIC at 5 uM incubated for 16 hrs by broth microdilution method; format: functional; outline: as §1
# [11] = tested on: Pseudomonas aeruginosa; assay: Antimicrobial activity against colistin resistant Pseudomonas aeruginosa TRPA 162 assessed as inhibition of microbial growth incubated for 16 hrs by broth microdilution method; format: functional, organism-based; outline: as §2
# [12] = tested on: Klebsiella pneumoniae; assay: Potentiation of colistin-induced antibacterial activity against colistin resistant Klebsiella pneumoniae C3 assessed as colistin MIC at 5 uM incubated for 16 hrs by broth microdilution method; format: functional; outline: as §1
# [13] = tested on: Klebsiella pneumoniae; assay: Potentiation of colistin-induced antibacterial activity against colistin-resistant Klebsiella pneumoniae B9 assessed as fold change in colistin MIC at 3 uM incubated for 16 hrs by broth microdilution method; format: functional; outline: as §1
# [14] = tested on: Klebsiella pneumoniae; assay: Potentiation of colistin-induced antibacterial activity against colistin resistant Klebsiella pneumoniae B9 assessed as colistin MIC at 5 uM incubated for 16 hrs by broth microdilution method; format: functional; outline: as §1
# [15] = tested on: Klebsiella pneumoniae; assay: Potentiation of colistin-induced antibacterial activity against colistin-resistant Klebsiella pneumoniae B9 assessed as colistin MIC at 1 uM incubated for 16 hrs by broth microdilution method; format: functional; outline: as §1
# [16] = tested on: Acinetobacter baumannii; assay: Antimicrobial activity against colistin resistant Acinetobacter baumannii 3941 assessed as inhibition of microbial growth incubated for 16 hrs by broth microdilution method; format: functional, organism-based; outline: as §2
# [17] = tested on: Klebsiella pneumoniae; assay: Potentiation of colistin-induced antibacterial activity against colistin resistant Klebsiella pneumoniae I2 assessed as colistin MIC at 5 uM incubated for 16 hrs by broth microdilution method; format: functional; outline: as §1
# [18] = tested on: Klebsiella pneumoniae; assay: Synergistic antibacterial activity against Klebsiella pneumoniae B9 assessed as reduction in colony forming unit measured per ml at 5 uM measured after 24 hrs in the presence of 2 ug/ml of colistin by time-kill assay; format: functional
# Outline: (§3)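 Overnight CAMHB culture subcultured to 5×10^5 CFU/mL in fresh CAMHB, split into 4 mL aliquots. Dosed with carrier only, adjuvant, colistin, or adjuvant plus colistin. Shaken at 37 °C. At 2, 4, 6, 8 and 24 h, 100 µL sampled, ten-fold serially diluted in CAMHB up to 7 times, plated on LB Lennox agar, incubated overnight at 37 °C, colonies counted.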
# [19] = tested on: Klebsiella pneumoniae; assay: Synergistic antibacterial activity against Klebsiella pneumoniae B9 assessed as reduction in colony forming unit measured per ml at 5 uM measured after 2 hrs in the presence of 2 ug/ml of colistin by time-kill assay; format: functional; outline: as §3
# [20] = tested on: Klebsiella pneumoniae; assay: Antibacterial activity against Klebsiella pneumoniae B9 assessed as inhibition of bacterial growth at 5 uM measured upto 24 hrs by time-kill assay; format: functional, organism-based; outline: as §3
# [21] = tested on: Klebsiella pneumoniae; assay: Induction of drug resistance in colistin-resistant Klebsiella pneumoniae B9 assessed as lipid A modification of LPS at 5 uM incubated for 8 hrs by MALDI-TOF analysis; format: functional, organism-based
# Outline: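 K. pneumoniae B9 grown 18 h at 37 °C in CAMHB, subcultured to 1×10^6 CFU in 120 mL CAMHB. Left untreated or dosed at 5 μM for 8 h, in duplicate. Cells pelleted, washed with endotoxin-free water, and extracted on-plate with 70% citric acid at 110 °C for 30 min. Norharmane matrix applied, then MALDI-TOF in negative ion mode.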
# [22] = tested on: Klebsiella pneumoniae; assay: Synergistic antibacterial activity against Klebsiella pneumoniae B9 assessed as reduction in colony forming unit at 5 uM measured at 6 to 24 hrs in the presence of 4 ug/ml of colistin by time-kill assay; format: functional, organism-based; conditions: time 6-24 hrs; outline: as §3
# [23] = Hemolytic activity in sheep RBC assessed as hemolysis upto 400 uM incubated for 1 hrs by UV-Vis spectrophotometric analysis; format: toxicity, cell-based, Ovis aries; conditions: erythrocyte
# Outline: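 Defibrinated sheep blood cells washed three times in PBS by centrifugation (10 min, 10,000 rpm), resuspended in 10 mL PBS, compound added. PBS served as 0% lysis and 1% Triton X-100 as 100% lysis. Shaken at 200 rpm, 37 °C, 1 h, then centrifuged. Supernatant diluted 40-fold in water, absorbance read at 540 nm.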
# [24] = tested on: Klebsiella pneumoniae; assay: Synergistic antibacterial activity against Klebsiella pneumoniae B9 assessed as reduction in colony forming unit measured per ml at 5 uM measured after 8 hrs in the presence of 0.5 ug/ml of colistin by time-kill assay; format: functional; outline: as §3
# [25] = tested on: Klebsiella pneumoniae; assay: Antibacterial activity against colistin resistant Klebsiella pneumoniae F2210291 harbouring mcr-1 gene assessed as inhibition of bacterial growth incubated for 16 hrs by broth microdilution method; format: functional, organism-based; outline: as §2
# [26] = tested on: Klebsiella pneumoniae; assay: Antibacterial activity against colistin resistant Klebsiella pneumoniae I2 assessed as inhibition of bacterial growth incubated for 16 hrs by broth microdilution method; format: functional, organism-based; outline: as §2
# [27] = tested on: Klebsiella pneumoniae; assay: Antibacterial activity against colistin resistant Klebsiella pneumoniae F9 assessed as inhibition of bacterial growth incubated for 16 hrs by broth microdilution method; format: functional, organism-based; outline: as §2
# [28] = tested on: Klebsiella pneumoniae; assay: Antibacterial activity against colistin resistant Klebsiella pneumoniae C3 assessed as inhibition of bacterial growth incubated for 16 hrs by broth microdilution method; format: functional, organism-based; outline: as §2
compound,measurement,setting,value
O=C1Nc2cc(Br)ccc2/C1=C1/Nc2c(Br)cccc2/C1=N\O,MIC,[1],2 µg/mL
same,MIC,[2],4 µg/mL
same,fold change (FC),[3],16
same,fold change (FC),[4],512
same,MIC,[5],2 µg/mL
same,MIC,[6],> 200 µM
same,MIC,[7],1 µg/mL
same,Activity,[8],inactive
same,MIC,[9],> 16 µg/mL
same,MIC,[10],> 16 µg/mL
same,Activity,[11],inactive
same,MIC,[12],4 µg/mL
same,fold change (FC),[13],256
same,MIC,[14],1 µg/mL
same,MIC,[15],32 µg/mL
same,Activity,[16],inactive
same,MIC,[17],4 µg/mL
O=C1Nc2cc(Br)ccc2/C1=C1/Nc2c(Cl)cccc2/C1=N\O,MIC,[1],2 µg/mL
same,MIC,[2],4 µg/mL
same,fold change (FC),[3],16
same,fold change (FC),[4],512
same,MIC,[5],2 µg/mL
same,MIC,[6],> 200 µM
same,MIC,[7],2 µg/mL
same,Activity,[8],inactive
same,MIC,[9],> 16 µg/mL
same,MIC,[10],> 16 µg/mL
same,Activity,[11],inactive
same,MIC,[12],4 µg/mL
same,fold change (FC),[13],256
same,MIC,[14],1 µg/mL
same,MIC,[15],32 µg/mL
same,Activity,[16],inactive
same,MIC,[17],4 µg/mL
O=C1Nc2cc(Br)ccc2/C1=C1/Nc2c(F)cccc2/C1=N\O,MIC,[1],2 µg/mL
same,MIC,[2],4 µg/mL
same,fold change (FC),[4],256
same,MIC,[5],2 µg/mL
same,MIC,[6],> 200 µM
same,MIC,[7],2 µg/mL
same,Activity,[8],inactive
same,MIC,[9],> 16 µg/mL
same,MIC,[10],> 16 µg/mL
same,Activity,[11],inactive
same,MIC,[12],4 µg/mL
same,fold change (FC),[13],256
same,MIC,[14],2 µg/mL
same,MIC,[15],> 64 µg/mL
same,Activity,[16],inactive
same,MIC,[17],4 µg/mL
O=C1Nc2cc(Br)ccc2/C1=C1/Nc2ccccc2/C1=N\O [6BIO],MIC,[1],32 µg/mL
same,MIC,[2],4 µg/mL
same,fold change (FC),[4],512
same,MIC,[5],2 µg/mL
same,MIC,[6],> 200 µM
same,MIC,[7],2 µg/mL
same,Activity,[8],inactive
same,MIC,[9],> 16 µg/mL
same,MIC,[10],> 16 µg/mL
same,Activity,[11],inactive
same,MIC,[12],4 µg/mL
same,fold change (FC),[13],16
same,MIC,[14],1 µg/mL
same,MIC,[15],> 64 µg/mL
same,Activity,[16],inactive
same,MIC,[17],8 µg/mL
O=C1Nc2cc(Br)ccc2/C1=C1/Nc2cc(Cl)ccc2/C1=N\O,MIC,[1],1 µg/mL
same,MIC,[2],2 µg/mL
same,fold change (FC),[3],32
same,log(activity),[18],1
same,log(activity),[19],2
same,fold change (FC),[4],1024
same,Activity,[20],inactive
same,MIC,[5],1 µg/mL
same,Activity,[21],inactive
same,MIC,[6],> 200 µM
same,MIC,[7],2 µg/mL
same,Activity,[22],Active
same,Activity,[23],Non-Toxic
same,Activity,[8],inactive
same,MIC,[9],> 16 µg/mL
same,MIC,[10],> 16 µg/mL
same,log(activity),[24],1
same,Activity,[11],inactive
same,MIC,[12],1 µg/mL
same,fold change (FC),[13],256
same,MIC,[14],0.5 µg/mL
same,MIC,[15],16 µg/mL
same,Activity,[16],inactive
same,MIC,[17],2 µg/mL
O=C1Nc2cc(Br)ccc2/C1=C1/Nc2cc(F)c(F)cc2/C1=N\O,MIC,[1],4 µg/mL
same,fold change (FC),[4],512
same,MIC,[6],> 200 µM
same,fold change (FC),[13],128
same,MIC,[14],1 µg/mL
same,MIC,[15],> 64 µg/mL
O=C1Nc2cc(Br)ccc2/C1=C1/Nc2ccc(Cl)cc2/C1=N\O,MIC,[1],16 µg/mL
same,fold change (FC),[4],256
same,MIC,[6],> 200 µM
same,fold change (FC),[13],32
same,MIC,[14],2 µg/mL
same,MIC,[15],> 64 µg/mL
COLISTIN,MIC,[6],512 µg/mL
same,MIC,[25],16 µg/mL
same,MIC,[26],512 µg/mL
same,MIC,[8],16 µg/mL
same,MIC,[27],256 µg/mL
same,MIC,[11],1020 µg/mL
same,MIC,[16],1020 µg/mL
same,MIC,[28],128 µg/mL
